Like-named read-outs stand apart in the source and are kept apart here. Marks after values point to notes of the source that are not given here. Blank lines part the entries; values can stand above or below the molecule they belong to.
Experiments:
[1] = tested on: AGS; settings: read-out: cytotoxicity class (GI50), gastric; cited from earlier work
[2] = tested on: HL-60; settings: read-out: cytotoxicity class (GI50); HL-60, leukemia/lymphoma; cited from earlier work
[3] = tested on: Molt-3; settings: read-out: cytotoxicity class (GI50); Molt-3, leukemia/lymphoma; cited from earlier work
[4] = tested on: MEL-1; settings: read-out: cytotoxicity class (GI50); MEL-1, leukemia/lymphoma; cited from earlier work
[5] = tested on: MV-3; settings: read-out: cytotoxicity class (GI50); cited from earlier work
[6] = tested on: PaCa-2; settings: read-out: cytotoxicity class (GI50); cited from earlier work
[7] = tested on: MCR-5; settings: read-out: cytotoxicity class (GI50); cited from earlier work
[8] = tested on: NCI-H460; assay: MTT assay, NCI-H460; format: cell-based, human; settings: for GI50: Homo sapiens, NCI-H460, 72 h, read-out: GI50 (50% cell growth inhibition)
Outline: (§1)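 Cells were grown in RPMI 1640 with 10% FBS and penicillin–streptomycin at 37 °C in 5% CO2. The P-gp-overexpressing NCI-H460/R line was derived from NCI-H460 by stepwise doxorubicin (5–100 nM, 3 months). Test compound (2.5–50 μM) ran 72 h, then MTT (1 mg/mL) 4 h at 37 °C. Formazan was dissolved in DMSO and read at 540 nm. Viability was relative to untreated cells, giving GI50. At least two independent experiments were run in triplicate. Paclitaxel served as positive control.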

[9] = tested on: NCI-H460/R; assay: MTT assay, NCI-H460/R; format: cell-based; settings: Homo sapiens, NCI-H460, 72 h, read-out: GI50 (50% cell growth inhibition)
Outline: as §1

[10] = tested on: MCR-5; assay: MTT assay, MCR-5 normal lung cells; format: cell-based; settings: Homo sapiens, MCR5, 72 h, read-out: GI50 (50% cell growth inhibition)
Outline: as §1

[11] = tested on: MDA-MB-231; assay: sulfurhodamine B; format: cell-based; settings: Homo sapiens, MDA-MB-231, 48 h, read-out: GI50 (50% cell growth inhibition)
Outline: (§2)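 Cells were kept at 37 °C in 5% CO2 with 10% FBS and penicillin–streptomycin. MDA-MB-231 were grown in DMEM, the others in RPMI 1640. Cells were seeded at 5.0 × 10^3/well and left 24 h before serial dilutions of test compound (1.85–150 μM) for 48 h. Cells were fixed with 10% TCA, stained with 0.4% SRB and washed with 1% acetic acid. Bound dye was dissolved in 10 mM Tris (pH 10.5) and read at 510 nm. Doxorubicin served as positive control.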

[12] = tested on: MCF-7; assay: sulfurhodamine B; format: cell-based; settings: Homo sapiens, MCF7, 48 h, read-out: GI50 (50% cell growth inhibition)
Outline: as §2

[13] = tested on: HCT116; assay: sulfurhodamine B; format: cell-based; settings: Homo sapiens, HCT-116, 48 h, read-out: GI50 (50% cell growth inhibition)
Outline: as §2

SMILES: CC(C)C1=C(O)C(=O)C2=C(CC[C@H]3C(C)(C)CCC[C@]23C)C1=O [R1 = H, R2 = H, R3 = OH, royleanone]
GI50 [1]: > 30 µM
GI50 [2]: > 30 µM
GI50 [3]: 10 to 30 µM
GI50 [4]: > 30 µM
GI50 [5]: > 30 µM
GI50 [6]: > 30 µM
GI50 [7]: 10 to 30 µM

GI50 [8]: 0.0006 µM
GI50 [9]: 0.117 µM
SMILES: CC(=O)O[C@H]1C(=O)[C@@]2(C)[C@H]([C@H](OC(=O)c3ccccc3)[C@]3(O)C[C@H](OC(=O)[C@H](O)[C@@H](NC(=O)c4ccccc4)c4ccccc4)C(C)=C1C3(C)C)[C@]1(OC(C)=O)CO[C@@H]1C[C@@H]2O [PCX, Paclitaxel]
Selectivity index, SI = GI50(MCR-5)/GI50(NCI-H460) ([8]; MCR-5 vs NCI-H460, MTT assay): PCX 872***
GI50 [10]: 0.523 µM

GI50 [11]: 0.072 µM
GI50 [12]: 0.16 µM
GI50 [13]: 0.125 µM
SMILES: COc1cccc2c1C(=O)c1c(O)c3c(c(O)c1C2=O)C[C@@](O)(C(=O)CO)C[C@@H]3O[C@H]1C[C@H](N)[C@H](O)[C@H](C)O1 [DOX, Doxorubicin]

GI50 [11]: > 100 µM
GI50 [8]: > 100 µM
GI50 [9]: > 100 µM
SMILES: O=C(/C=C/c1ccc(O)c(O)c1)O[C@H](Cc1ccc(O)c(O)c1)C(=O)O [(1), rosmarinic acid]
GI50 [10]: > 100 µM

Source: publication PMC6648853 (ACS Omega, 2019)
